Data from ChEMBL document CHEMBL3227986, “Design of species- or isozyme-specific enzyme inhibitors. 1. Effect of thymidine substituents on affinity for the thymidine site of hamster cytoplasmic thymidine kinase” (J Med Chem, 1979).

How the values were obtained:
[1] = biological target: T1, Thymidine kinase, cytosolic (Homo sapiens, UniProt P04183); test: Inhibition of human cytoplasmic thymidine kinase
T1 sequence (P04183 whole entry): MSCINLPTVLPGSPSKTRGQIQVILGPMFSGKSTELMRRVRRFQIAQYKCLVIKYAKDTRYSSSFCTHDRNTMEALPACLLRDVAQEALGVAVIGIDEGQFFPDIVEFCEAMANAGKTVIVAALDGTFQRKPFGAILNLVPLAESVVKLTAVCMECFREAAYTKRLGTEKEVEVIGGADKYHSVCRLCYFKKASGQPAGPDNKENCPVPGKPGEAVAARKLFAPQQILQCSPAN

[2] = biological target: T2, Thymidine kinase 2, mitochondrial (Homo sapiens, UniProt O00142); test: Inhibition of human mitochondrial thymidine kinase
T2 sequence (O00142 whole entry): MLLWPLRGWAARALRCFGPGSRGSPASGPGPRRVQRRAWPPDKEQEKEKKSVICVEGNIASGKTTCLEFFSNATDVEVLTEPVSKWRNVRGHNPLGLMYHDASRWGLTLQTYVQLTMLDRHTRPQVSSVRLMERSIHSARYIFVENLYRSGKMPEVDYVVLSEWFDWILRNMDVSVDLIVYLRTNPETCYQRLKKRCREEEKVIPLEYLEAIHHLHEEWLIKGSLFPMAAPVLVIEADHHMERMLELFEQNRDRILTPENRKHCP

[3] = biological target: T3, Thymidine kinase, cytosolic (Cricetulus griseus) (UniProt P09768); test: Inhibition of thymidine kinase in BHK21 (C13) cells using thymidine as substrate assessed as formation of TMP at 2 mM; format: cell-based; conditions: Mesocricetus auratus
T3 sequence (whole entry): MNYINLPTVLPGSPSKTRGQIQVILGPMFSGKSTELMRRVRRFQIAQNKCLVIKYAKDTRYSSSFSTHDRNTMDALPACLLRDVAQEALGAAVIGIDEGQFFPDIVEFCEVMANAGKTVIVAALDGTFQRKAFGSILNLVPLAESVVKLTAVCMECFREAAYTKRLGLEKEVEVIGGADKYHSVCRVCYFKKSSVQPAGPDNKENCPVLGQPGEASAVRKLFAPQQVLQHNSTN
In short: (§1)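 BHK21(C13) 100000g supernatant in Tris-HCl 0.05 M pH 8.0, ATP 5 mM, MgCl2 2.5 mM, [14C]thymidine 3.6 μM, 10 min at 37 °C. Reaction stopped by boiling; [14C]TMP bound to DEAE-cellulose disks and counted by liquid scintillation, corrected for unincubated blanks.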

[4] = biological target: T3, Thymidine kinase, cytosolic (Cricetulus griseus); test: Inhibition of thymidine kinase in BHK21 (C13) cells using thymidine as substrate assessed as formation of TMP at 4 mM; format: cell-based; conditions: Mesocricetus auratus; in short: as §1
[5] = biological target: T3, Thymidine kinase, cytosolic (Cricetulus griseus); test: Activity at thymidine kinase in BHK21 (C13) cells at 350 uM after 30 mins relative to thymidine; format: cell-based; conditions: Mesocricetus auratus
In short: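 Radiolabeled thymidine or 2'-deoxyuridine derivatives tested as substrates: 40 μL BHK21(C13) 100000g supernatant, Tris-HCl 0.05 M pH 8.0, ATP 5 mM, MgCl2 2.5 mM, no thymidine, 30 min at 37 °C. Products separated by paper electrophoresis in 0.05 M triethylammonium bicarbonate pH 7.6; radioactivity counted in the TMP region.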

Ki [1] [µM]	Ki [2] [µM]	inhibition [3] [%]	inhibition [4] [%]	Activity [5] [%]	Compound
20	20				CCCc1cn([C@H]2C[C@H](O)[C@@H](CO)O2)c(=O)[nH]c1=O
		8	13	< 0.25	CC(=O)Nc1cn([C@H]2C[C@H](O)[C@@H](CO)O2)c(=O)[nH]c1=O
